According to ChEMBL document CHEMBL3822450, “Novel c-Met inhibitory olive secoiridoid semisynthetic analogs for the control of invasive breast cancer” (Eur J Med Chem, 2016):

What was measured:
cells = details: Homo sapiens, MCF-10A, 24 h
MDA-MB-231 [1] = assay: cells; details: Homo sapiens, MDA-MB-231, 72 h
MDA-MB-231 [2] = assay: cells; details: Homo sapiens, MDA-MB-231, 24 h
MDA-MB-468 [3] = assay: cells; details: Homo sapiens, MDA-MB-468, 72 h
[4] = biological target: Hepatocyte growth factor receptor (Homo sapiens, UniProt P08581); assay: Inhibition of recombinant human N-terminal His-tagged cytoplasmic c-MET kinase domain (956 to 1390 residues) phosphorylation expressed in baculovirus expression system using Tyr peptide-6 substrate incubated for 1 hr in presence of ATP by Z-Lyte assay
[5] = Cytotoxicity against human MCF10A cells assessed as inhibition of HGF-induced cell growth up to 80 uM incubated for 24 hrs by MTT assay; assay type: cell-based; details: mcf-10a
MDA-MB-231 [6] = assay: Effect on total c-MET protein level in human MDA-MB-231 cells at 1 to 10 uM after 72 hrs by Western blot analysis; details: mda-mb-231, 72 h
Procedure, shortened: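 HGF-stimulated cells treated 72 h with 1, 5 or 10 µM or vehicle; RIPA lysates, BCA-normalised, SDS-PAGE, PVDF, blocked in 2% BSA/TBST; primary antibodies (1:1,000) overnight at 4°C against total c-Met and phospho-c-Met Y1234/1235, HRP secondary, ECL detection; β-tubulin loading control.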

MDA-MB-231 [7] = assay: Antiproliferative activity against human MDA-MB-231 spheroids expressing c-MET assessed as inhibition of HGF-induced spheroid growth measured every 4 hrs for 72 hrs by cell tracker red dye based 3D spheroid disaggregation assay; assay type: functional
Procedure, shortened: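 CellTracker Red-labelled cells, 1,000/well in ultra-low-attachment round-bottom wells with phenol-red-free DMEM, 10% FBS, 5% Matrigel; single spheroid formed over 24 h, then HGF stimulation with compound or DMSO; imaged every 4 h for 72 h at 37°C; average red-object area gives fold increase in spheroid size; 8 spheroids/group, repeated twice.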

MDA-MB-231 [8] = assay: Antiproliferative activity against human MDA-MB-231 cells expressing c-MET assessed as inhibition of HGF-induced cell growth incubated for 72 hrs by MTT assay
MDA-MB-468 [9] = assay: Antiproliferative activity against human MDA-MB-468 cells expressing c-MET assessed as inhibition of HGF-induced cell growth incubated for 72 hrs by MTT assay

Compound | IC50 (MDA-MB-231 [1]) [µM] | IC50 (MDA-MB-231 [2]) [µM] | IC50 (MDA-MB-468 [3]) [µM] | IC50 [4] [µM] | IC50 (cells) [µM] | further results
COc1cc(/C=C/C(=O)OCCc2ccc(N)nc2)ccc1O | – | – | – | – | 213 | –
COc1cc(/C=C/C(=O)OCCCc2ccc(O)cc2)cc(OC)c1O | – | – | – | – | 203 | –
COc1cc(/C=C/C(=O)OCCc2ccc(O)c(O)c2)ccc1N | – | – | – | – | 244 | –
COc1ccc(CCOC(=O)/C=C/c2cc(OC)c(O)c(OC)c2)cc1OC | 9.2 | 7.8 | 8.6 | > 20 | 214 | –
COc1cc(/C=C/COC(=O)/C=C/c2ccc(O)c(OC)c2)ccc1O | 22.3 | 19.8 | 25.6 | > 20 | – | –
COc1cc(/C=C/C(=O)OCCc2ccc(N)nc2)cc(OC)c1O | – | – | – | – | 210 | –
COc1cc(/C=C/COC(=O)/C=C/c2cc(OC)c(O)c(OC)c2)ccc1O | 27.9 | 18.8 | 31.2 | > 20 | – | –
COc1cc(/C=C/C(=O)OCc2cc(OC)c(O)c(OC)c2)ccc1O | – | – | – | – | 168 | –
COc1cc(/C=C/C(=O)OCc2cc(OC)c(O)c(OC)c2)cc(OC)c1O | – | – | – | – | 172 | –
COc1cc(/C=C/C(=O)OCCCc2ccc(O)cc2)ccc1O | – | – | – | – | 190 | –
COc1ccc(CCOC(=O)/C=C\c2cc(OC)c(O)c(OC)c2)cc1OC | 10.1 | 8.1 | 10.5 | > 20 | – | –
COc1cc(CCOC(=O)/C=C/c2cc(OC)c(O)c(OC)c2)ccc1O | – | – | – | – | – | Activity [5]: Non-toxic; Activity (MDA-MB-231 [6]): Non-toxic; growth inhibition (GI) (MDA-MB-231 [7]): Dose-dependent effect; growth inhibition (GI) (MDA-MB-231 [8]): Dose-dependent effect; growth inhibition (GI) (MDA-MB-468 [9]): Dose-dependent effect
OCCc1ccc(O)cc1 [TYROSOL] | > 100 | > 50 | > 100 | > 20 | – | –
COc1cc(/C=C/C(=O)OCCc2ccc(O)c(N)c2)cc(OC)c1O | – | – | – | – | 186 | –
O=C(/C=C/c1ccc(O)cc1)OCCc1ccc(O)c(O)c1 | 16 | 12.7 | 20.3 | > 20 | – | –
COc1cc(CCC(=O)OCCc2ccc(O)cc2)cc(OC)c1O | 91.3 | > 50 | 92.2 | > 20 | – | –
COc1cc(/C=C(\C#N)C(=O)OCCc2ccc(O)cc2)cc(Br)c1O | 83.2 | 40.6 | 89.2 | > 20 | – | –

The next lines start with results.

IC50 (MDA-MB-231 [1]) [µM] | IC50 (MDA-MB-231 [2]) [µM] | IC50 (MDA-MB-468 [3]) [µM] | IC50 [4] [µM] | Compound | IC50 (cells) [µM] | further results
68.8 | 30.4 | 74.5 | > 20 | COc1cc(C=C(S)C(=O)OCCc2ccc(O)cc2)ccc1O | – | –
10.6 | 8.3 | 14.2 | > 20 | COc1cc(/C=C/C(=O)Oc2ccc(O)cc2C(C)=O)ccc1O | – | –
72.8 | > 50 | 80.2 | > 20 | COc1cc(/C=C/C(=O)NCCc2ccc(O)cc2)cc(OC)c1O [TRANS-N-SINAPOYLTYRAMINE] | – | –
7.3 | 5.4 | 8.9 | > 20 | COc1cc(/C=C/C(=O)OCCc2ccc(OC)c(OC)c2)ccc1O | 274 | –
72.3 | 16.3 | 79.1 | > 20 | COc1cc(/C=C/c2nc(-c3ccc(O)cc3)no2)cc(OC)c1O | – | –
80.4 | 13.8 | 93.7 | > 20 | COC(=O)C1=CO[C@@H](C)[C@@H](C=O)[C@@H]1CC(=O)OCCc1ccc(O)cc1 | – | –
89.9 | 4.6 | 91.1 | > 20 | COc1cc(/C=C/C=N/CCc2ccc(O)cc2)cc(OC)c1O | – | –
11.8 | 8.1 | 15.9 | > 20 | COc1cc(/C=C/C(=O)Oc2ccc(O)cc2C(C)=O)cc(OC)c1O | – | –
8.2 | 6.2 | 9.9 | > 20 | COc1cc(/C=C\C(=O)OCCc2ccc(OC)c(OC)c2)ccc1O | 223 | –
